In ChEMBL document CHEMBL2150988, “Preparation and optimization of new 4-(morpholin-4-yl)-(6-oxo-1,6-dihydropyrimidin-2-yl)amide derivatives as PI3Kβ inhibitors” (Bioorg Med Chem Lett, 2012):
≈ marks a conversion by molar mass, not a printed value.

Tests used:
[1] = biological target: Phosphatidylinositol 4,5-bisphosphate 3-kinase catalytic subunit alpha isoform (Homo sapiens, UniProt P42336); experiment: Inhibition of PI3Kalpha
[2] = biological target: Phosphatidylinositol 4,5-bisphosphate 3-kinase catalytic subunit beta isoform (Homo sapiens, UniProt P42338); experiment: Inhibition of PI3Kbeta
[3] = biological target: T1, Phosphatidylinositol 4,5-bisphosphate 3-kinase catalytic subunit delta isoform (Homo sapiens, UniProt O00329); experiment: Inhibition of PI3Kdelta
T1 sequence (O00329 whole entry): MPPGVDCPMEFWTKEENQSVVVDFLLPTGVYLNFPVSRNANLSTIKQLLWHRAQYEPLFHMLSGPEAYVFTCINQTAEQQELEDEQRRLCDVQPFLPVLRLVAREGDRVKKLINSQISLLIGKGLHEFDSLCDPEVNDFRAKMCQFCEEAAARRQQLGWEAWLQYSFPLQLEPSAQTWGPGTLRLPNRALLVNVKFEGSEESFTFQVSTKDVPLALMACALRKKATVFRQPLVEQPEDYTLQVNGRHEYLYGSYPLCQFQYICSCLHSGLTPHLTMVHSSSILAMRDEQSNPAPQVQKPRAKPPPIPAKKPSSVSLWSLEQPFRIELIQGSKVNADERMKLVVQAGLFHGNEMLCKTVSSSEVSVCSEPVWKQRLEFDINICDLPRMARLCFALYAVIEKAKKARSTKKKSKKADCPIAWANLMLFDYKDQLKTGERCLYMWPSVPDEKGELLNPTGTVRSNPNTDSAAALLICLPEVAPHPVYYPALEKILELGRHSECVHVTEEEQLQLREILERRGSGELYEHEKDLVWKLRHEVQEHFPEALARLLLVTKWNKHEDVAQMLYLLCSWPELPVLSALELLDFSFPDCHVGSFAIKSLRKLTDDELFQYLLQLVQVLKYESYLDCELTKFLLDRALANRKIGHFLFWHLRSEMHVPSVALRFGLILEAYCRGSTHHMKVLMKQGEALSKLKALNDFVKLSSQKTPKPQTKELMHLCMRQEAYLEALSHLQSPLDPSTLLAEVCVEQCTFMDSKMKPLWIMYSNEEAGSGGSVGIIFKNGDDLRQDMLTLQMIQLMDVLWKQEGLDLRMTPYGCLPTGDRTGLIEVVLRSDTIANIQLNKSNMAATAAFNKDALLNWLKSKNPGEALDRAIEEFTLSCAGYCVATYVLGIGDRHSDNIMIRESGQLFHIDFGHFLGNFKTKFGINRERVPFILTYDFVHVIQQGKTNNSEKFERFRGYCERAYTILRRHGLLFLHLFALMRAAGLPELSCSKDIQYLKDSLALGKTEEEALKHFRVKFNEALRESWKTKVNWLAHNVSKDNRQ

[4] = biological target: Phosphatidylinositol 4,5-bisphosphate 3-kinase catalytic subunit gamma isoform (Homo sapiens, UniProt P48736); experiment: Inhibition of PI3Kgamma
[5] = Inhibition of Akt phosphorylation at S473 in PTEN deficient human PC3 cells; assay type: cell-based; conditions: PC-3
[6] = Equilibrium solubility of the compound in phosphate buffer at pH 7.4 after 16 hrs by HPLC analysis; assay type: physicochemical
[7] = Apparent permeability across human Caco2/TC7 cells; assay type: ADME, cell-based; conditions: Caco-2
In short: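 Caco-2 TC7 clone monolayers; transport measured in both apical-to-basolateral and basolateral-to-apical directions, giving Papp (nm/s) and an efflux ratio.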

[8] = Drug metabolism in mouse liver microsomes after 20 mins; assay type: ADME, Microsome; conditions: read-out: Drug metabolism
In short: (§1)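 Liver microsomes (human or mouse) incubated with compound for 20 min; %lability reported as % of compound metabolized.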

[9] = Drug metabolism in human liver microsomes after 20 mins; assay type: ADME, Microsome; conditions: read-out: Drug metabolism; in short: as §1
Cytochrome P450 3A4 = Cytochrome P450 3A4 (Homo sapiens, UniProt P08684); experiment: Inhibition of human recombinant CYP3A4; assay type: ADME
[10] = Efflux ratio of permeability […] in human Caco2/TC7 cells; assay type: ADME, cell-based
In short: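 Caco-2 TC7 clone cells grown as a monolayer; compound transport measured in both directions, apical to basolateral (A–B) and basolateral to apical (B–A); apparent permeability (Papp) read out, and efflux ratio derived from the two directional measurements.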

Phosphatidylinositol 4,5-bisphosphate 3-kinase catalytic subunit gamma isoform, sequence (P48736 whole entry, canonical isoform): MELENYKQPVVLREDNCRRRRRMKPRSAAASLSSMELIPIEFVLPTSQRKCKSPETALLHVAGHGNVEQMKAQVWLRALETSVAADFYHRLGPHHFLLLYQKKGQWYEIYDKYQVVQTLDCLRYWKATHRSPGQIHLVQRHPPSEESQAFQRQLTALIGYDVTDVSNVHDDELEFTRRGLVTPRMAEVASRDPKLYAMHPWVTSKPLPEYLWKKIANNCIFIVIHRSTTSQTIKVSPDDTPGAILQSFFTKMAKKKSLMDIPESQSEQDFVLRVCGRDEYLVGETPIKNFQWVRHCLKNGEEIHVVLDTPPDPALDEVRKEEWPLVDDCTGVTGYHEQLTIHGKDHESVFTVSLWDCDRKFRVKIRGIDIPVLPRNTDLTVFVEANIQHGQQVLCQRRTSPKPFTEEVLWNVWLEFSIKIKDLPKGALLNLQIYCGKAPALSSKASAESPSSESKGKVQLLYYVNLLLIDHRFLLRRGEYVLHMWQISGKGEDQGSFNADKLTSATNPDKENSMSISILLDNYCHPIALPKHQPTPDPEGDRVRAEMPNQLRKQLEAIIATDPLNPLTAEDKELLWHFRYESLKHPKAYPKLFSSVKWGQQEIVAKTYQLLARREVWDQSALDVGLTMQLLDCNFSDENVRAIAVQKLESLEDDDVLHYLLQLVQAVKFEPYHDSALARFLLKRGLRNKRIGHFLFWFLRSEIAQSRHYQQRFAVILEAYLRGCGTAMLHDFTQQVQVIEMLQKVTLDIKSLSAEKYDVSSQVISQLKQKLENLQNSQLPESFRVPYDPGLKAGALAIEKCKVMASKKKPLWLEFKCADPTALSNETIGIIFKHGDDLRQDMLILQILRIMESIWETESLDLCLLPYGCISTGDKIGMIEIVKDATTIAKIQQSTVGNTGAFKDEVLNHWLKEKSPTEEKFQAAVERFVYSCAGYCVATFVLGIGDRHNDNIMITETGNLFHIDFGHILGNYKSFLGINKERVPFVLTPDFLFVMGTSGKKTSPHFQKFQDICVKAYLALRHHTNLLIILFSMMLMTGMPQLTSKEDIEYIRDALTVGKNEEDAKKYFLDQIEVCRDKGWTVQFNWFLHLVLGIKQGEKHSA
Phosphatidylinositol 4,5-bisphosphate 3-kinase catalytic subunit beta isoform, sequence (P42338 whole entry, canonical isoform): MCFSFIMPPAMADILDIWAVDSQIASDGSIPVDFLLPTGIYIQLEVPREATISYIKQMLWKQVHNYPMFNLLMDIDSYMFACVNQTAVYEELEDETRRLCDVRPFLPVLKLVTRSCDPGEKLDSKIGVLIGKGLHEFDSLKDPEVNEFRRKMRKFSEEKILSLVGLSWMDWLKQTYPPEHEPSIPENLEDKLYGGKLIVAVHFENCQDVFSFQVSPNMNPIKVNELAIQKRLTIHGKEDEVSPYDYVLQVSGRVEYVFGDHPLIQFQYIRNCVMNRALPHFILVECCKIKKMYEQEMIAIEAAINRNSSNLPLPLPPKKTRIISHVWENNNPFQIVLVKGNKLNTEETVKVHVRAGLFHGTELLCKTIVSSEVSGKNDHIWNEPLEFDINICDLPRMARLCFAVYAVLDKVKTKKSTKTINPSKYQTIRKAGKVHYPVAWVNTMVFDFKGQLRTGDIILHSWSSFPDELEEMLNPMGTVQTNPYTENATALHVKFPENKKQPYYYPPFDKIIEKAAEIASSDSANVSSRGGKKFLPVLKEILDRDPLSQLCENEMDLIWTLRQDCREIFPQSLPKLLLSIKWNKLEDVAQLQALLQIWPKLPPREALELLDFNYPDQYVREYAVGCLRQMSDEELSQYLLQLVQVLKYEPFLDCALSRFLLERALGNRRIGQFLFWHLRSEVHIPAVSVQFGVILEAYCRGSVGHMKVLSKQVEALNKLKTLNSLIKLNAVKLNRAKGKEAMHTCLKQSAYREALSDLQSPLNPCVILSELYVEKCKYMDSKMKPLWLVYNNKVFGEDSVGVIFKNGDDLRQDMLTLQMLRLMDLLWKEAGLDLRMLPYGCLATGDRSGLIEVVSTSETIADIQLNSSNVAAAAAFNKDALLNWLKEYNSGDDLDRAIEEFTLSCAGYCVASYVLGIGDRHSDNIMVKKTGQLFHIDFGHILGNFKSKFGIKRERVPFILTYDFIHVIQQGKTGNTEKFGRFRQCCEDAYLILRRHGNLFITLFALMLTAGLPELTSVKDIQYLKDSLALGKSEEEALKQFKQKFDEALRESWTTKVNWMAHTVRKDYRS
Cytochrome P450 3A4, sequence (P08684 whole entry): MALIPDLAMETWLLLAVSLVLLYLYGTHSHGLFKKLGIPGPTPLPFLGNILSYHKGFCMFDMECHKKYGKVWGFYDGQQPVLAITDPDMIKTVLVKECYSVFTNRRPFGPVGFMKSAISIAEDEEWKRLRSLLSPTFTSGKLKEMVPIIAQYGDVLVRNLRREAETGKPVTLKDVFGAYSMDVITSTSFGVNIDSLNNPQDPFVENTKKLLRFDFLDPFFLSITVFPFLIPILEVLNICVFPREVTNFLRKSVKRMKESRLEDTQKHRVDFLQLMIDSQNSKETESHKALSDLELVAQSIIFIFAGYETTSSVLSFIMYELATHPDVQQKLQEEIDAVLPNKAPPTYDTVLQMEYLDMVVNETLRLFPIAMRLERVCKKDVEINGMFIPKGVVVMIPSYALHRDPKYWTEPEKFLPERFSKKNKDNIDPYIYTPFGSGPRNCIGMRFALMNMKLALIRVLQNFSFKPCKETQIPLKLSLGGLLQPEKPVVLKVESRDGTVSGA
Phosphatidylinositol 4,5-bisphosphate 3-kinase catalytic subunit alpha isoform, sequence (P42336 whole entry, canonical isoform): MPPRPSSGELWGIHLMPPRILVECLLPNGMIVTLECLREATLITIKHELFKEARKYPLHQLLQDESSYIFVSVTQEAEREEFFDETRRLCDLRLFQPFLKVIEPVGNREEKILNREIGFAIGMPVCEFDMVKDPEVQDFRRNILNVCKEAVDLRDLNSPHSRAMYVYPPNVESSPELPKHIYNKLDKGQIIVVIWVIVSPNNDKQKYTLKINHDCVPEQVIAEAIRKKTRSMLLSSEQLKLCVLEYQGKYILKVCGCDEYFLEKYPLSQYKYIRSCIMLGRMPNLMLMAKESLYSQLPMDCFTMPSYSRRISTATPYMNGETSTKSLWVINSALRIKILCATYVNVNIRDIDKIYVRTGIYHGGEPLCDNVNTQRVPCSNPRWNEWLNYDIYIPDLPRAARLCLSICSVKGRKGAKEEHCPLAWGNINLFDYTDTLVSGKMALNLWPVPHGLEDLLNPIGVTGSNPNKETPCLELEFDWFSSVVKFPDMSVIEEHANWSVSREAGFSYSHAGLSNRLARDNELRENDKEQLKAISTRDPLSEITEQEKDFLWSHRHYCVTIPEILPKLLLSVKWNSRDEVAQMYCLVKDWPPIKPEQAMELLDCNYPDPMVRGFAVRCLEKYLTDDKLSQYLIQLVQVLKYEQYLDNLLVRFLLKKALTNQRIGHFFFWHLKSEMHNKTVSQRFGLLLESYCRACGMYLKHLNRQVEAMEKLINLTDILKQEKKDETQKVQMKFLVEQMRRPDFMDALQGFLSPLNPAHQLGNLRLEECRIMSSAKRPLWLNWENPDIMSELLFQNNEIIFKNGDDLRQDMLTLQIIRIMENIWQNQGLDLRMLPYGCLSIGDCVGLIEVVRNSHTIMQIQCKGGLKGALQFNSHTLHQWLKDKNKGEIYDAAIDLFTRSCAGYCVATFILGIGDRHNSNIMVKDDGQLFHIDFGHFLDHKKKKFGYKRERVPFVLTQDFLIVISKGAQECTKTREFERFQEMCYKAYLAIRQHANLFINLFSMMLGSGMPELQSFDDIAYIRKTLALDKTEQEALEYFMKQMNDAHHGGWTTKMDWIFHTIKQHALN

Structure (SMILES)	IC50 [1]	IC50 [2]	IC50 [3]	IC50 [4]	IC50 [5]	solubility thermodynamic at 16 h [6]	Papp [7]	metabolised at 20 min [8]	metabolised at 20 min [9]	IC50 (Cytochrome P450 3A4)	Ratio [10]
O=C(Cc1nc(N2CCOCC2)cc(=O)[nH]1)Nc1ccc(F)c(Br)c1	4140 nM	26 nM	297 nM	6610 nM	38 nM	5 µM (≈ 2.06 µg/mL)	0.8 ×10⁻⁶ cm/s	18%	42%	> 40000 nM	
O=C(Cc1nc(N2CCOCC2)cc(=O)[nH]1)Nc1ccccc1F	> 10000 nM	142 nM	2450 nM	> 10000 nM	349 nM						
O=C(Cc1nc(N2CCOCC2)cc(=O)[nH]1)Nc1cccc(F)c1	6220 nM	81 nM	1110 nM	> 10000 nM	74 nM			21%	55%		
O=C(Cc1nc(N2CCOCC2)cc(=O)[nH]1)Nc1ccc(F)cc1	2870 nM	13 nM	86 nM	> 10000 nM	31 nM	45 µM (≈ 15 µg/mL)	0.6 ×10⁻⁶ cm/s	27%	24%	> 40000 nM	
Cc1ccccc1NC(=O)Cc1nc(N2CCOCC2)cc(=O)[nH]1	> 10000 nM	236 nM	4270 nM	> 10000 nM	586 nM						
Cc1cccc(NC(=O)Cc2nc(N3CCOCC3)cc(=O)[nH]2)c1	626 nM	17 nM	164 nM	7070 nM	45 nM	3 µM (≈ 0.985 µg/mL)	1.4 ×10⁻⁶ cm/s	54%	80%		
O=C(Cc1nc(N2CCOCC2)cc(=O)[nH]1)Nc1ccc(Cl)cc1	2270 nM	398 nM	2780 nM	5090 nM	1420 nM						
O=C(Cc1nc(N2CCOCC2)cc(=O)[nH]1)Nc1cccc(Cl)c1	2550 nM	33 nM	278 nM	> 10000 nM	100 nM	9 µM (≈ 3.14 µg/mL)	0.8 ×10⁻⁶ cm/s	22%	43%	> 40000 nM	
COc1cccc(NC(=O)Cc2nc(N3CCOCC3)cc(=O)[nH]2)c1	2370 nM	15 nM	611 nM	> 10000 nM	47 nM	38 µM (≈ 13.1 µg/mL)	0.3 ×10⁻⁶ cm/s	47%	76%	> 40000 nM	
O=C(Cc1nc(N2CCOCC2)cc(=O)[nH]1)Nc1cccc(Br)c1	1910 nM	5 nM	189 nM	> 10000 nM	10 nM	6 µM (≈ 2.36 µg/mL)	1.4 ×10⁻⁶ cm/s	38%	75%	> 40000 nM	26
O=C(Cc1nc(N2CCOCC2)cc(=O)[nH]1)Nc1ccc(F)c(F)c1	3840 nM	53 nM	135 nM	> 10000 nM	55 nM	3 µM (≈ 1.05 µg/mL)	0.8 ×10⁻⁶ cm/s	11%	25%		
Cc1cc(NC(=O)Cc2nc(N3CCOCC3)cc(=O)[nH]2)ccc1F	831 nM	6 nM	63 nM	8010 nM	71 nM	3 µM (≈ 1.04 µg/mL)	0.6 ×10⁻⁶ cm/s	60%	91%	> 40000 nM	
O=C(Cc1nc(N2CCOCC2)cc(=O)[nH]1)Nc1ccc(F)c(Cl)c1	1900 nM	2 nM	137 nM	6710 nM	19 nM	3 µM (≈ 1.1 µg/mL)	0.8 ×10⁻⁶ cm/s	14%	40%		
COc1cc(NC(=O)Cc2nc(N3CCOCC3)cc(=O)[nH]2)ccc1F	3460 nM	3 nM	148 nM	> 10000 nM	98 nM	33 µM (≈ 12 µg/mL)	0.2 ×10⁻⁶ cm/s	28%	71%	> 40000 nM	
COC(=O)c1cc(NC(=O)Cc2nc(N3CCOCC3)cc(=O)[nH]2)ccc1F	8140 nM	175 nM	4650 nM	> 10000 nM	1740 nM						
O=C(Cc1nc(N2CCOCC2)cc(=O)[nH]1)Nc1ccc(F)c([N+](=O)[O-])c1	4350 nM	47 nM	3360 nM	> 10000 nM	1260 nM						
Cn1c(CC(=O)Nc2ccccc2)nc(N2CCOCC2)cc1=O	> 10000 nM	469 nM	4290 nM	> 10000 nM	340 nM						
Cn1c(CC(=O)Nc2ccc(F)cc2)nc(N2CCOCC2)cc1=O	> 10000 nM	244 nM	1470 nM	> 10000 nM	110 nM						
Cn1c(CC(=O)Nc2ccc(F)c(F)c2)nc(N2CCOCC2)cc1=O	8510 nM	262 nM	1770 nM	> 10000 nM	100 nM						
Cn1c(CC(=O)Nc2ccc(F)c(Br)c2)nc(N2CCOCC2)cc1=O	7610 nM	387 nM	2210 nM	> 10000 nM	94 nM						
COc1cc(NC(=O)Cc2nc(N3CCOCC3)cc(=O)n2C)ccc1F	> 10000 nM	104 nM	2400 nM	> 10000 nM	100 nM						
